Test results as given in ChEMBL document CHEMBL4043201, “Conjugates of 18β-glycyrrhetinic acid derivatives with 3-(1H-benzo[d]imidazol-2-yl)propanoic acid as Pin1 inhibitors displaying anti-prostate cancer ability” (Bioorg Med Chem, 2017).

Legend:
LNCaP = experiment: Antiproliferative activity against human LNCAP cells assessed as inhibition of cell growth incubated for 96 hrs by MTT assay; type: functional
Summary of the method: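 MTT growth assay. Cells seeded at 2×10^4 per well and held 24 h at 37 °C under 5% CO2 before compound was added at a range of concentrations. Exposure lasted 96 h, then 2 mg/mL MTT was added for 4 h. Cells were dissolved in DMSO and absorbance read at 570 nm. Growth was taken as treated/untreated cell number. GI50 was derived from the inhibition ratios. Three independent experiments, mean reported.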

PC-3 = experiment: Antiproliferative activity against human PC3 cells assessed as inhibition of cell growth incubated for 96 hrs by MTT assay; type: functional; conditions: PC-3, 96 h
Summary of the method: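 PC-3 cells grown in RPMI1640 with 10% heat-inactivated FBS, seeded at 2×10^4 cells/well and kept 24 h at 37 °C in 5% CO2. Compounds were then added at various concentrations for 96 h. MTT (2 mg/mL) was added for a further 4 h, cells dissolved in DMSO, and A570 read. Growth was treated/untreated cell number, with GI50 calculated from inhibition ratios. Mean of three independent runs.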

[1] = molecular target: T1, Peptidyl-prolyl cis-trans isomerase NIMA-interacting 1 (Homo sapiens, UniProt Q13526); experiment: Inhibition of Pin1 (unknown origin) assessed as reduction in peptidyl-prolyl isomerase activity at 10 uM incubated for 30 mins using Suc-Ala-Glu-cis-Pro-Phe-4-nitroanilide substrate by protease coupled assay
T1 sequence (Q13526 whole entry): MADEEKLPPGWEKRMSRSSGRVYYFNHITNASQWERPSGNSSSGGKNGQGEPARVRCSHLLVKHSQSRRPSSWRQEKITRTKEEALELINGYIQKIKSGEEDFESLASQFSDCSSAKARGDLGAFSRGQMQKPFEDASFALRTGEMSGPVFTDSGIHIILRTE
Summary of the method: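 Commercial Pin1 in 35 mM HEPES pH 7.8 was pre-equilibrated with compound (DMSO solutions) for 30 min at 10 °C. Ice-cold chymotrypsin (stock 60 mg/mL in 0.001 M HCl) was added, then Suc-Ala-Glu-cis-Pro-Phe-4-nitroanilide in 0.47 mol/L LiCl/trifluoroethanol was added to start the reaction. Absorbance at 390 nm was monitored for 90 s at 10 °C.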

[2] = molecular target: T1, Peptidyl-prolyl cis-trans isomerase NIMA-interacting 1; experiment: Inhibition of Pin1 (unknown origin) assessed as reduction in peptidyl-prolyl isomerase activity incubated for 30 mins using Suc-Ala-Glu-cis-Pro-Phe-4-nitroanilide substrate by protease coupled assay
[3] = molecular target: T1, Peptidyl-prolyl cis-trans isomerase NIMA-interacting 1; experiment: Inhibition of Pin1 in human PC3 cells assessed as reduction in Cyclin D1 protein level at 10 to 30 uM incubated for 24 hrs by Western blot method; type: cell-based
Summary of the method: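 PC-3 cells were treated 24 h with compound at 10, 20 or 30 μM, with DMSO as control. Cells were lysed in RIPA buffer with protease inhibitors, and 40 μg protein was run on 10% SDS-PAGE and blotted to nitrocellulose. Ponceau S was used as a loading check. Membranes were blocked in 5% milk and probed overnight at 4 °C with anti-cyclin D1 and β-actin, with secondary antibody 1 h at 37 °C. ECL detection.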

Structure (SMILES) | GI50 (LNCaP) | GI50 (PC-3) | inhibition [1] | IC50 [2] | inhibition [3]
CC(=O)O[C@H]1CC[C@]2(C)[C@H]3C(=O)C=C4[C@@H]5C[C@@](C)(C(=O)NCCCn6c(CCC(=O)O)nc7ccccc76)CC[C@]5(C)CC[C@@]4(C)[C@]3(C)CC[C@H]2C1(C)C | > 50 µM | > 50 µM | 50% |  | 
CC(=O)O[C@H]1CC[C@]2(C)[C@H]3CC=C4[C@@H]5C[C@@](C)(C(=O)OCCn6c(CCC(=O)O)nc7ccccc76)CC[C@]5(C)CC[C@@]4(C)[C@]3(C)CC[C@H]2C1(C)C | 13.3 µM | 10.9 µM | 94% | 4.79 µM | 
CC1(C)C(=O)CC[C@]2(C)[C@H]3C(=O)C=C4[C@@H]5C[C@@](C)(C(=O)OCCn6c(CCC(=O)O)nc7ccccc76)CC[C@]5(C)CC[C@@]4(C)[C@]3(C)CC[C@@H]12 | 48.9 µM | 39.9 µM | 63% |  | 
CC1(C)C(=O)CC[C@]2(C)[C@H]3C(=O)C=C4[C@@H]5C[C@@](C)(C(=O)OCCCn6c(CCC(=O)O)nc7ccccc76)CC[C@]5(C)CC[C@@]4(C)[C@]3(C)CC[C@@H]12 | 29.3 µM | 35.6 µM | 77% |  | 
CC1(C)C(=O)CC[C@]2(C)[C@H]3C(=O)C=C4[C@@H]5C[C@@](C)(C(=O)NCCCn6c(CCC(=O)O)nc7ccccc76)CC[C@]5(C)CC[C@@]4(C)[C@]3(C)CC[C@@H]12 | > 50 µM | > 50 µM | 28% | > 10 µM | 
CC1(C)[C@@H](O)CC[C@]2(C)[C@H]3C(=O)C=C4[C@@H]5C[C@@](C)(C(=O)O)CC[C@]5(C)CC[C@@]4(C)[C@]3(C)CC[C@@H]12 [ENOXOLONE] |  | 95.7 µM | 34% | > 10 µM | 
O=C(O)CCc1nc2ccccc2[nH]1 [PROCODAZOLE] | > 50 µM | > 50 µM | 23% |  | 
CC1(C)C(=O)CC[C@]2(C)[C@H]3CC=C4[C@@H]5C[C@@](C)(C(=O)OCCn6c(CCC(=O)O)nc7ccccc76)CC[C@]5(C)CC[C@@]4(C)[C@]3(C)CC[C@@H]12 | 25.8 µM | 18.4 µM | 69% |  | 
CC1(C)C(=O)CC[C@]2(C)[C@H]3C(=O)C=C4[C@@H]5C[C@@](C)(C(=O)NCCn6c(CCC(=O)O)nc7ccccc76)CC[C@]5(C)CC[C@@]4(C)[C@]3(C)CC[C@@H]12 | > 50 µM | > 50 µM | 38% | > 10 µM | 
CC(=O)O[C@H]1CC[C@]2(C)[C@H]3C(=O)C=C4[C@@H]5C[C@@](C)(C(=O)OCCCn6c(CCC(=O)O)nc7ccccc76)CC[C@]5(C)CC[C@@]4(C)[C@]3(C)CC[C@H]2C1(C)C | 15.5 µM | 11.8 µM | 100% | 1.33 µM | 
CC1(C)C(=O)CC[C@]2(C)[C@H]3CC=C4[C@@H]5C[C@@](C)(C(=O)OCCCn6c(CCC(=O)O)nc7ccccc76)CC[C@]5(C)CC[C@@]4(C)[C@]3(C)CC[C@@H]12 | 19.7 µM | 13 µM | 98% | 3.8 µM | 
CC1(C)[C@@H](O)CC[C@]2(C)[C@H]3CC=C4[C@@H]5C[C@@](C)(C(=O)OCCCn6c(CCC(=O)O)nc7ccccc76)CC[C@]5(C)CC[C@@]4(C)[C@]3(C)CC[C@@H]12 | 42.7 µM | 25.6 µM | 100% | 2.82 µM | 
CC1(C)[C@@H](O)CC[C@]2(C)[C@H]3C(=O)C=C4[C@@H]5C[C@@](C)(C(=O)OCCn6c(CCC(=O)O)nc7ccccc76)CC[C@]5(C)CC[C@@]4(C)[C@]3(C)CC[C@@H]12 | > 50 µM | > 50 µM | 60% |  | 
COC(=O)[C@@]1(C)CC[C@]2(C)CC[C@]3(C)C(=CC(=O)[C@@H]4[C@@]5(C)CC[C@H](OC(=O)Cn6c(CCC(=O)O)nc7ccccc76)C(C)(C)[C@@H]5CC[C@]43C)[C@@H]2C1 | 13.2 µM | 7.8 µM | 100% | 1.07 µM | Dose-dependent effect
O=C1C=CC(=O)c2c(O)cccc21 [JUGLONE] |  | 4.77 µM | 44% | 10.8 µM | 
CC1(C)[C@@H](O)CC[C@]2(C)[C@H]3CC=C4[C@@H]5C[C@@](C)(C(=O)OCCn6c(CCC(=O)O)nc7ccccc76)CC[C@]5(C)CC[C@@]4(C)[C@]3(C)CC[C@@H]12 | > 50 µM | > 50 µM | 54% |  | 
CC(=O)O[C@H]1CC[C@]2(C)[C@H]3C(=O)C=C4[C@@H]5C[C@@](C)(C(=O)NCCn6c(CCC(=O)O)nc7ccccc76)CC[C@]5(C)CC[C@@]4(C)[C@]3(C)CC[C@H]2C1(C)C | > 50 µM | > 50 µM | 27% | > 10 µM | 
CC1(C)[C@@H](O)CC[C@]2(C)[C@H]3C(=O)C=C4[C@@H]5C[C@@](C)(C(=O)OCCCn6c(CCC(=O)O)nc7ccccc76)CC[C@]5(C)CC[C@@]4(C)[C@]3(C)CC[C@@H]12 | > 50 µM | > 50 µM | 40% | > 10 µM | 
COC(=O)[C@@]1(C)CC[C@]2(C)CC[C@]3(C)C(=CC(=O)[C@@H]4[C@@]5(C)CC[C@H](OC(=O)CCn6c(CCC(=O)O)nc7ccccc76)C(C)(C)[C@@H]5CC[C@]43C)[C@@H]2C1 | 26.6 µM | 16.1 µM | 88% |  | 
CC(=O)O[C@H]1CC[C@]2(C)[C@H]3C(=O)C=C4[C@@H]5C[C@@](C)(C(=O)OCCn6c(CCC(=O)O)nc7ccccc76)CC[C@]5(C)CC[C@@]4(C)[C@]3(C)CC[C@H]2C1(C)C | 24.4 µM | 27.4 µM | 100% | 1.06 µM | 
